# UCH37 DUB inh = human UCH37 deubiquitinating enzyme inhibition; Q9Y5K5; purified proteasome/UCH37, Ub-AMC cleavage fluorescence; inhibition, % (no concentration beside the values); actives 0.33% (n = 330,000); AID 588478;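 active = mean inhibition over replicate wells above about 20%, limit read from the data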;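 also: 0% = compound-free wells with enzyme and 100% = wells lacking proteasome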
#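 System: Proteasome-associated human UCH37 deubiquitinase; Input: 0.15 nM proteasome in added enzyme buffer; Also added: Ub-AMC substrate from 1 µM stock; Incubation: 30 min compound-proteasome preincubation then 25 min substrate reaction, room temperature; Detection: fluorescence, ex 355 nm, em 460 nm; Read-out: % inhibition of Ub-AMC cleavage fluorescence; Benchmarks: no-proteasome and no-compound wells.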
# PfM18AAP inh-1 = blocks P. falciparum M18 aspartyl aminopeptidase. AID 1822. inhibition, % at 7.35 µM. recombinant PfM18AAP, H-Glu-NHMec fluorogenic cleavage. actives 1.2% (n = 290,000);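 active = inhibition above the campaign mean inhibition over all tested compounds plus 3 SD, cut at about 28% in these data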;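 also: 0% = plate median of test compound wells and 100% = 2 mM ZnCl2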
# Rtt109 HAT inh = C. albicans Rtt109 histone acetyltransferase inhibition | Q5AAJ8 | purified Rtt109/Vps75, ThioGlo CoA-SH fluorescence, 4 h | inhibition, % at 34.9 µM | actives 0.16% (n = 330,000) | AID 540336;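 active = inhibition of at least 50% in every replicate; inconclusive = best replicate reaches 50% inhibition but some replicates fall short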
# ALR H2O2 inh = inhibitors of human sulfhydryl oxidase ALR; P55789; actives 3.8% (n = 290,000); AID 485317; purified ALR, DTT oxidation, H2O2 HRP-luminol luminescence; inhibition, % (no concentration beside the values);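 active = mean replicate inhibition above about 79%, with every replicate also reaching it, limit read from the data; inconclusive = only one of the two criteria met; inactive = mean below limit and not every replicate reaching it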
# Target sequence (P55789 whole entry, looked up): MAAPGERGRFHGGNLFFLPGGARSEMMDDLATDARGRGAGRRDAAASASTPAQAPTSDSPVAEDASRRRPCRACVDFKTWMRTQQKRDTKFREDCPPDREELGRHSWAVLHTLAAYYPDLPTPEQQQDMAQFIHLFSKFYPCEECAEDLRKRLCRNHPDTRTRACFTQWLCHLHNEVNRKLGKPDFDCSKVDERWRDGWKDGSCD
# FAS-TE inh = blocks the thioesterase domain of human fatty acid synthase; P49327; recombinant FAS-TE, OMFH fluorogenic substrate, fluorescence endpoint; actives 0.67% (n = 360,000); inhibition, % at 15 µM;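 active = compounds whose normalised, plate-corrected inhibition of enzyme fluorescence in the single-dose primary screen is 50% or more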;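 also: 0% = DMSO with enzyme and 100% = substrate without enzyme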
# HDAC3 inhib = inhibitors of human histone deacetylase 3 | O15379 | recombinant HDAC3, fluorogenic peptide/trypsin coupled, fluorescence | inhibition, % at 8.3 µM | actives 0.15% (n = 320,000); in the data active = inhibition above about 26%, passing the limit was not always enough; inconclusive = no clear call, values can overlap the other calls
# Target sequence (O15379 whole entry, looked up): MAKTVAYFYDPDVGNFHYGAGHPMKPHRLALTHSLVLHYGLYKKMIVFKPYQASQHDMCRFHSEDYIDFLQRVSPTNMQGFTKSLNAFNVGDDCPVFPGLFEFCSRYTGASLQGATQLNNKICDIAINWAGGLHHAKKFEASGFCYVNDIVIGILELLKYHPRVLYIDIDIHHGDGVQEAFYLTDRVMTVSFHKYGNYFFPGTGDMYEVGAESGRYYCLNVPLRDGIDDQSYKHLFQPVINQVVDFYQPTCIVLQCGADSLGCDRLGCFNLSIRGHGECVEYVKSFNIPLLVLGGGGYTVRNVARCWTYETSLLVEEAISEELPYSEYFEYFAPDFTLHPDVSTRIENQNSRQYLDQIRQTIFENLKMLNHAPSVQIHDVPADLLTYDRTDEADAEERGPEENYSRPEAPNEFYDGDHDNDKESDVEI
# PfM18AAP inh-2 = confirmation of Plasmodium falciparum M18 aspartyl aminopeptidase inhibitors; recombinant PfM18AAP, H-Glu-NHMec fluorogenic cleavage; AID 2170; shares compounds with PfM18AAP inh-1; inhibition, % at 7.35 µM; actives 28% (n = 2,400);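 active = mean inhibition over replicate wells above the hit cutoff set for the earlier primary screen, cut at about 29% in these data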;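 also: 0% = median of test compound wells and 100% = 2 mM ZnCl2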
# CTSL1 confirm = counter-screen for PFM18AAP inhibitors: confirmation of human cathepsin L inhibitors; shares compounds with PfM18AAP inh-1; purified cathepsin L1, Z-Leu-Arg-MCA fluorescence; inhibition, % at 5.96 µM; 2,400 tested, under 10 active; AID 2178;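 active = average inhibition across replicates above the hit cutoff set in the earlier primary screen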;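 also: 0% = median of test compound wells and 100% = Z-Phe-Ala-diazomethylketone 1 µM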
# UCH37 reconfirm = UCH37 Ub-AMC cleavage inhibition, confirmed. shares compounds with UCH37 DUB inh. inhibition, % at 20 µM. AID 624100. actives 27% (n = 480). Proteasome-bound UCH37, Ub-AMC cleavage fluorescence;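 active = average inhibition over replicates above about 50%, so the earlier screening hit is confirmed, limit read from the data; inactive = the rest, counted as false positives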;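 also: based on cleavage rate fitted by regression over a 30 min kinetic read; 0% = proteasome plus Ub-AMC and 100% = Ub-AMC without proteasome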
# FAS-TE conf = FAS thioesterase (human) inhibition, confirmation; inhibition, % at 15 µM; recombinant FAS-TE, OMFH fluorogenic substrate, fluorescence; shares compounds with FAS-TE inh; actives 45% (n = 2,300);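 active = compounds inhibiting the enzyme by at least 50% at 15 µM in any one of the replicates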;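 also: 0% = enzyme with DMSO only and 100% = wells lacking enzyme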
# Numbers without * were called inactive; ? = inconclusive; · = no result given. This is a sample that favours compounds with a hit; in the whole collection about 4.6% have one here.
SMILES,UCH37 DUB inh,PfM18AAP inh-1,Rtt109 HAT inh,ALR H2O2 inh,FAS-TE inh,HDAC3 inhib,UCH37 reconfirm,others
O=C(CSc1nc2[nH]ncc2c(=O)[nH]1)Nc1cccc(Cl)c1,7.8,·,-26.3,2.0,-12.4,-0.5,·,
CC1CCCCC1NC(=O)COC(=O)c1ccc([N+](=O)[O-])o1 (stereo unspecified),30.3*,·,5.3,·,1.2,·,1.5,
Cc1ccc(Cl)cc1NC1=C/C(=N\S(=O)(=O)c2cccs2)c2ccccc2C1=O,42.5*,-4.2,1.9,-26.6,45.0,-5.7,30.7,
C[C@H](NC(=O)c1nc[nH]c1C(=O)N[C@@H](C)C(=O)OC(C)(C)C)C(=O)OCc1ccccc1,35.3*,-10.0,1.9,·,2.7,4.7,-29.9,
CC1(C)CCCC2=C1CC1C(=O)N(Cc3cccnc3)C(=O)C1C2 (stereo unspecified),38.7*,-11.5,-7.2,-9.0,-10.0,1.4,45.7,
COc1ccc2c(c1)S/C(=C\C(=O)c1ccncc1)N2C,5.8,38.6*,5.3,-1.6,-7.4,3.5,·,PfM18AAP inh-2=27.2;CTSL1 confirm=5.8
NC(=NOC(=O)Cc1ccccc1[N+](=O)[O-])c1ccncc1,-0.7,·,·,·,·,·,·,
O=C(COC(=O)c1ccc([N+](=O)[O-])o1)NC1CCCC1,31.9*,·,-20.8,·,2.4,0.3,10.4,
CC(=O)Nc1ccc(NC(=O)CC2Nc3cccc4cccc(c34)NC2=O)cc1 (stereo unspecified),4.2,32.5*,-2.2,85.7*,1.3,2.6,·,PfM18AAP inh-2=-36.1;CTSL1 confirm=-4.1
COc1ccc(-c2nc3c(n2O)CCCC3=NO)cc1,-27.9,·,·,·,·,·,·,
O=C(c1ccco1)[C@@H]1[C@@H]2C(=O)N(c3ccccc3)C(=O)[C@@H]2C2c3ccccc3C=CN21 (stereo partly specified),63.6*,-8.9,-13.0,6.0,5.7,1.4,5.0,
O=C(COc1ccc(C=NNC(=O)C(=O)N2CCCCC2)cc1)Nc1ccccc1Cl,0.7,·,·,·,·,·,·,
CCOC(=O)c1cc2cc(CC(=O)c3ccc(OCC)cc3O)ccc2o1,1.0,-1.8,-19.5,·,-1.4,0.0,·,
O=C(O)c1ccccc1NS(=O)(=O)c1ccc(NN=Cc2cccc(O)c2O)c([N+](=O)[O-])c1,32.2*,·,·,·,·,·,40.3,
CCOc1cc(C=NNC(=O)c2cccs2)cc([N+](=O)[O-])c1O,29.7*,·,·,·,·,·,39.7,
C=C(C)C1CCC(C)=C1CC(C)(C)C=Nn1cnnc1 (stereo unspecified),42.0*,·,·,·,·,·,58.2*,
COc1ccc(C(C)=NNC(=O)CNC(=O)c2cccnc2)cc1OC,3.3,·,·,·,·,·,·,
Cc1nc2c(n1O)CCCC2=NO,-0.5,·,·,·,·,·,·,
Cc1ccc(N2C(=O)[C@@H]3[C@H](C2=O)C2c4ccccc4C=CN2[C@@H]3C(=O)c2ccco2)c(C)c1 (stereo partly specified),28.4*,8.8,19.4,-20.9,6.3,-3.6,2.8,
CCCNS(=O)(=O)c1ccc(OCC(=O)NCCC2=CCCCC2)cc1,36.4*,2.8,2.2,-5.6,0.9,2.0,45.3,
CCCC1=C(C(=O)OCC)C(c2ccc(F)cc2)n2ncnc2N1 (stereo unspecified),-0.3,4.5,11.8,9.1,-2.8,3.3,·,
COC(=O)c1ccc(C=NNC(=O)C2CC(=O)N(c3ccc(OC)cc3)C2)cc1 (stereo unspecified),1.9,·,·,·,·,·,·,
COc1ccc([N+](=O)[O-])cc1C=NNC(=O)Cc1ccccc1,4.6,·,·,·,·,·,·,
COc1cc(O)c(C(CCN2CCCC(C)C2)c2ccc3c(c2)OCO3)c(OC)c1 (stereo unspecified),3.7,·,1.0,-13.8,-7.3,-1.3,·,
O=C(NN=Cc1cccs1)c1ccc2ccccc2c1,1.4,·,·,·,·,·,·,
SMILES,UCH37 DUB inh,PfM18AAP inh-1,Rtt109 HAT inh,ALR H2O2 inh,FAS-TE inh,HDAC3 inhib,UCH37 reconfirm,others
O=C(COC(=O)c1ccc([N+](=O)[O-])o1)NC1CCCCC1,25.9*,·,0.6,·,6.6,0.7,18.6,
Cc1cc(C)nc(NC(=O)c2ccc(Br)cc2)n1,-0.6,-8.2,-9.9,-0.3,-2.6,0.6,·,
CCCC(=O)Nc1ccc(-c2ccc(NC(=O)CCC)cc2)cc1,0.5,5.6,8.2,·,-10.0,-0.8,·,
CC(=O)NNc1nc(-c2ccc(NC(C)=O)cc2)cs1,37.0*,31.2*,22.7,98.6*,-9.1,7.9,-21.9,
COc1ccc(NC(=O)/C(C#N)=C\c2ccc(N3CCOCC3)o2)cc1,27.2*,6.3,-1.0,79.6*,-119.4,14.4,14.2,
COc1ccc(CCNC(=O)CSc2cc(=O)[nH]c(N)n2)cc1OC,1.6,-5.9,-0.2,58.5,-6.1,4.4,·,
Cc1ccc(C(=O)NN=Cc2cc(Br)c(Br)o2)cn1,27.8*,·,·,·,·,·,13.3,
COc1ccc(C=NNC(=O)c2ccn[nH]2)cc1COc1ccc(Cl)cc1Cl,0.4,·,·,·,·,·,·,
CCOc1ccccc1-c1cc(C(=O)NN=Cc2ccc(O)c(OC)c2)c2ccccc2n1,1.5,·,·,·,·,·,·,
CC(=O)N(C1=C(N)C(=O)c2ccccc2C1=O)C(C)C,25.8*,0.0,-1.4,·,2.3,1.8,19.8,
S=C(Nc1ccc(Nc2ccccc2)cc1)Nc1ccccn1,46.1*,1.4,5.2,74.5,22.4,-2.1,-4.1,
COC(C(=O)NN=C(C)CC(=O)Nc1ccc(Cl)cc1C)c1ccccc1 (stereo unspecified),0.8,·,·,·,·,·,·,
Cc1ccc(NN=C2CCCNC2=O)cc1,7.4,·,·,·,·,·,·,
O=C1C2C(C(=O)N1N=Cc1ccc([N+](=O)[O-])o1)C1C=CC2C12CC2 (stereo unspecified),8.0,·,·,·,·,·,·,
O=C(COC(=O)c1ccc([N+](=O)[O-])s1)NNC(=O)c1ccccc1,79.8*,·,-3.4,-86.7,-1.1,7.0,19.3,
COc1cc(C=Nn2nnnc2N)ccc1OCC(N)=O,-3.1,·,·,·,·,·,·,
N#C/C(=C\c1ccc(N2CCOCC2)o1)C(=O)Nc1ccc(O)cc1,28.6*,4.8,2.8,99.0*,-50.8,20.5,25.4,
O=C1NNC(c2ccccc2)=N/C1=C\c1ccccc1Cl,33.9*,-9.3,2.1,·,14.8,·,74.0*,
O=C(NNc1cccc([N+](=O)[O-])c1)/C(=C\c1cccnc1)NC(=O)c1ccccc1,9.2,46.2*,-5.3,99.3*,66.3*,8.3,·,PfM18AAP inh-2=10.3;CTSL1 confirm=1.4;FAS-TE conf=64.5*
CCN(CC)C(=O)c1ccc(/C=C/c2c[nH]c3ccccc23)[n+](C)c1,28.9*,7.3,2.6,2.8,-14.5,16.9,33.3,
O=C(NN=Cc1ccc2c(c1)OCO2)C(=O)Nc1ccccc1,-0.1,·,·,·,·,·,·,

# Screening data from PubChem.
